ChEMBL document CHEMBL4219084, “Design, synthesis and biological assessment of N-adamantyl, substituted adamantyl and noradamantyl phthalimidines for nitrite, TNF-α and angiogenesis inhibitory activities” (Bioorg Med Chem, 2018)

How the values were obtained:
RAW264.7 [1] = test: Antiinflammatory activity in mouse RAW264.7 cells assessed as reduction in LPS-induced TNFalpha production by measuring TNFalpha levels at 30 uM pretreated for 1 hr followed by LPS-challenge measured after 20 to 24 hrs by ELISA relative to control; format: functional; set-up: scale not given: the % may be the effect or the level left
Procedure, shortened: (§1)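 RAW 264.7 cells in DMEM with 10% FBS and penicillin/streptomycin, 37 °C, 5% CO2, seeded at 200×10^3 per well in 24-well plates. Media replaced at 24 h. Compound in DMSO (0.5% final) added 2 h later, then LPS 60 ng/ml 1 h after that. Media collected 20–24 h after LPS. 3–4 wells per concentration, expressed as % of DMSO vehicle control (mean ± SE).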

RAW264.7 [2] = test: Antiinflammatory activity in mouse RAW264.7 cells assessed as reduction in LPS-induced nitrite production by measuring nitrite levels at 30 uM pretreated for 1 hr followed by LPS-challenge measured after 20 to 24 hrs by Griess assay relative to control; format: functional; set-up: scale not given: the % may be the effect or the level left; procedure, shortened: as §1
[3] = Cytotoxicity against LPS-induced mouse RAW264.7 cells assessed as cell viability at 30 uM pretreated for 1 hr followed by LPS-challenge measured after 20 to 24 hrs by CellTiter 96 aqueous non-radioactive cell proliferation assay; format: cell-based; conditions: LPS-induced RAW264.7 cells, read-out: Activity; procedure, shortened: as §1
[4] = Solubility of the compound in DMEM media at 30 uM; format: physicochemical
Danio rerio [5] = organism: Danio rerio; test: Antiangiogenic activity in 24 hrs post fertilized zebra fish embryo harboring fli1:EGFP assessed as intersegmental vessel length at 10 ug/ml after 24 hrs by fluorescence microscopic analysis; format: functional
Procedure, shortened: (§2)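 fli1:EGFP transgenic zebrafish embryos, identified by fluorescence, manually dechorionated at 24 h post fertilization and placed in plates with compound diluted in tank water, vehicle controls alongside. After 24 h exposure, embryos anaesthetized with 0.1% tricaine and intersegmental vessels scored for length (µm) and number. Values given as mean ± S.E.M.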

Danio rerio [6] = organism: Danio rerio; test: Antiangiogenic activity in 24 hrs post fertilized zebra fish embryo harboring fli1:EGFP assessed as number of intersegmental vessel at 10 ug/ml after 24 hrs by fluorescence microscopic analysis; format: functional; procedure, shortened: as §2
Danio rerio [7] = organism: Danio rerio; test: Antiangiogenic activity in 24 hrs post fertilized zebra fish embryo harboring fli1:EGFP assessed as intersegmental vessel length after 24 hrs by fluorescence microscopic analysis; format: functional, organism-based; procedure, shortened: as §2
Danio rerio [8] = organism: Danio rerio; test: Toxicity in 24 hrs post fertilized zebra fish embryo harboring fli1:EGFP at >50 ug/ml; format: organism-based; conditions: zebrafish, in vivo
Danio rerio [9] = organism: Danio rerio; test: Antiangiogenic activity in 24 hrs post fertilized zebra fish embryo harboring fli1:EGFP assessed as intersegmental vessel length at 5 ug/ml after 24 hrs by fluorescence microscopic analysis; format: functional; procedure, shortened: as §2
Danio rerio [10] = organism: Danio rerio; test: Antiangiogenic activity in 24 hrs post fertilized zebra fish embryo harboring fli1:EGFP assessed as number of intersegmental vessel at 5 ug/ml after 24 hrs by fluorescence microscopic analysis; format: functional; procedure, shortened: as §2
Danio rerio [11] = organism: Danio rerio; test: Toxicity in 24 hrs post fertilized zebra fish embryo harboring fli1:EGFP at >5 ug/ml; format: organism-based; conditions: zebrafish, in vivo

For O=C1c2cccc([N+](=O)[O-])c2CN1C12CC3CC(CC(C3)C1)C2, the Activity (RAW264.7 [1]) was 86%, the Activity (RAW264.7 [2]) was 40% and the viability at 30 µM [3] was 114%. For the same compound, the solubility [4] was “Insoluble”.

Work on O=C1c2ccccc2CN1C12CC3CC(CC1C3)C2 yielded an Activity (RAW264.7 [1]) of 52% and a viability at 30 µM [3] of 74%.

With S=C1c2ccccc2CN1C12CC3CC(CC1C3)C2 the Activity (RAW264.7 [1]) was 85%, the viability at 30 µM [3] was 94% and the solubility [4] was “Insoluble”.

With O=C1c2cccc([N+](=O)[O-])c2CN1CC12CC3CC(CC(C3)C1)C2 the Activity (RAW264.7 [1]) was 77%, the Activity (RAW264.7 [2]) was 55% and the viability at 30 µM [3] was 92%.

CC(N1Cc2ccccc2C1=O)C12CC3CC(CC(C3)C1)C2 (stereo not drawn) gave an Activity (RAW264.7 [1]) of 55%, an Activity (RAW264.7 [2]) of 52% and a viability at 30 µM [3] of 82%.

In the case of O=C1c2ccccc2CN1C12CC3CC(CC(O)(C3)C1)C2, the Activity (RAW264.7 [1]) is reported as 80%, the Activity (RAW264.7 [2]) is reported as 101% and the viability at 30 µM [3] is reported as 98%. It also gave an Activity (Danio rerio [5]) of 105.1 um and an Activity (Danio rerio [6]) of 19.5.

Compound CC(N1Cc2ccccc2C1=S)C12CC3CC(CC(C3)C1)C2 (stereo not drawn) has an Activity (RAW264.7 [1]) of 90%, an Activity (RAW264.7 [2]) of 52% and a viability at 30 µM [3] of 84%. The solubility [4] was “Insoluble”.

With O=C1c2cccc([N+](=O)[O-])c2CN1C12CC3CC(CC1C3)C2 the Activity (RAW264.7 [1]) was 90%, the Activity (Danio rerio [7]) was “Dose-dependent effect” and the Activity (RAW264.7 [2]) was 49%. For the same compound, the viability at 30 µM [3] was 92%, the Activity (Danio rerio [5]) was 42.8 um and the Activity (Danio rerio [8]) was “Toxic”. For the same compound, the Activity (Danio rerio [6]) was 8.6.

With CC(N1Cc2c(cccc2[N+](=O)[O-])C1=O)C12CC3CC(CC(C3)C1)C2 (stereo not drawn) the Activity (RAW264.7 [1]) was 72%, the Activity (RAW264.7 [2]) was 35% and the viability at 30 µM [3] was 81%.

For CC(N1Cc2c(cccc2[N+](=O)[O-])C1=S)C12CC3CC(CC(C3)C1)C2 (stereo not drawn), the Activity (RAW264.7 [1]) was 96%, the Activity (RAW264.7 [2]) was 11.5% and the viability at 30 µM [3] was 83%. It also gave an Activity (Danio rerio [5]) of 86.4 um and an Activity (Danio rerio [6]) of 22.

In the case of Nc1cccc2c1CN(C1C3CC4CC(C3)CC1C4)C2=O (stereo not drawn), the Activity (RAW264.7 [1]) is reported as 101%, the Activity (Danio rerio [7]) is reported as “Dose-dependent effect” and the Activity (RAW264.7 [2]) is reported as 72%. For the same compound, the viability at 30 µM [3] was 99%, the Activity (Danio rerio [5]) was 42.1 um and the Activity (Danio rerio [8]) was “Toxic”. It also gave an Activity (Danio rerio [6]) of 14.

O=C1c2ccccc2CN1C1C2CC3CC(C2)CC1C3 (stereo not drawn) showed an Activity (RAW264.7 [1]) of 58%, an Activity (RAW264.7 [2]) of 62% and a viability at 30 µM [3] of 75%.

For O=C1c2cccc([N+](=O)[O-])c2CN1C12CC3CC(CC(O)(C3)C1)C2, the Activity (RAW264.7 [1]) was 91%, the Activity (RAW264.7 [2]) was 94% and the viability at 30 µM [3] was 107%.

For O=C1c2cccc([N+](=O)[O-])c2CN1C1C2CC3CC(C2)CC1C3 (stereo not drawn), the Activity (RAW264.7 [1]) was 65%, the Activity (Danio rerio [9]) was 48.2 um and the Activity (RAW264.7 [2]) was 9.2%. The Activity (Danio rerio [10]) was 14.6, the viability at 30 µM [3] was 82% and the Activity (Danio rerio [11]) was “Toxic”.

O=C1c2ccccc2CN1CC12CC3CC(CC(C3)C1)C2 gave an Activity (RAW264.7 [1]) of 59%, an Activity (RAW264.7 [2]) of 50% and a viability at 30 µM [3] of 81%. It also gave an Activity (Danio rerio [5]) of 83.1 um and an Activity (Danio rerio [6]) of 18.2.
